# According to ChEMBL document CHEMBL4406803, “A- and D-Ring Structural Modifications of an Androsterone Derivative Inhibiting 17β-Hydroxysteroid Dehydrogenase Type 3: Chemical Synthesis and Structure-Activity Relationships” (J Med Chem, 2019):
# What was measured:
# Type in all cases: functional
# LAPC4 [1] = assay: Antiproliferative activity against human LAPC4 cells expressing androgen receptor assessed as inhibition of cell proliferation at 0.5 uM measured after 3 days by MTS assay relative to control; conditions: LAPC4, 72 h
# PC-3 [2] = assay: Antiproliferative activity against AR-deficient human PC3 cells assessed as reduction in cell proliferation at 0.5 uM measured after 3 days by MTS assay relative to control; parameters: scale not given: the % may be the effect or the level left
# Summary of the method: (§1)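 Androgen-independent PC-3 cells were plated at 3,000 per well in triplicate in RPMI-1640 with 10% FBS. Compounds were added at 0.1, 0.5 and 1.0 µM from DMSO stock, with 0.05% DMSO in controls, and incubated 3 days. Growth was read by MTS (4 h, 490 nm) and expressed as % of non-treated control (100%).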
# LAPC4 [3] = assay: Antiproliferative activity against human LAPC4 cells expressing androgen receptor assessed as inhibition of cell proliferation at 1 uM measured after 3 days by MTS assay relative to control; conditions: LAPC4, 72 h
# LAPC4 [4] = assay: Antiproliferative activity against human LAPC4 cells expressing androgen receptor assessed as inhibition of cell proliferation at 0.1 uM measured after 3 days by MTS assay relative to control; conditions: LAPC4, 72 h
# PC-3 [5] = assay: Antiproliferative activity against AR-deficient human PC3 cells assessed as reduction in cell proliferation at 1 uM measured after 3 days by MTS assay relative to control; parameters: scale not given: the % may be the effect or the level left; summary of the method: as §1
# PC-3 [6] = assay: Antiproliferative activity against AR-deficient human PC3 cells assessed as reduction in cell proliferation at 0.1 uM measured after 3 days by MTS assay relative to control; parameters: scale not given: the % may be the effect or the level left; summary of the method: as §1
smiles,measurement,setting,value
C#C[C@]1(O)CC[C@H]2[C@@H]3CCc4cc(OC)c(N5CCN(C(=O)[C@@H]6CCCN6C(=O)c6ccc7ccccc7n6)CC5)cc4[C@H]3CC[C@@]21C,inhibition at 0.5 µM,LAPC4 [1],62%
same,Activity,PC-3 [2],20%
same,inhibition at 1 µM,LAPC4 [3],69%
same,inhibition at 0.1 µM,LAPC4 [4],19%
same,Activity,PC-3 [5],39%
same,Activity,PC-3 [6],3%
